High-throughput results: PubChem, several laboratories
Hits are enriched below; roughly 1.7% of the tested compounds scored in any of these assays.
EP2 antag: EP2 receptor (human) inhibition; P43116; inhibition, % at 25 µM; AID 1422; 0.52% of 260,000 active; C6 glioma cells expressing human EP2, cAMP TR-FRET; cells stimulated with saturating PGE2;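 active = percent inhibition above 40 after rounding to a whole number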;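 also: rat C6 glioma host cells with rolipram phosphodiesterase inhibitor present; the protocol text gives 20 µM as final concentration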
Target sequence (P43116 whole entry, looked up): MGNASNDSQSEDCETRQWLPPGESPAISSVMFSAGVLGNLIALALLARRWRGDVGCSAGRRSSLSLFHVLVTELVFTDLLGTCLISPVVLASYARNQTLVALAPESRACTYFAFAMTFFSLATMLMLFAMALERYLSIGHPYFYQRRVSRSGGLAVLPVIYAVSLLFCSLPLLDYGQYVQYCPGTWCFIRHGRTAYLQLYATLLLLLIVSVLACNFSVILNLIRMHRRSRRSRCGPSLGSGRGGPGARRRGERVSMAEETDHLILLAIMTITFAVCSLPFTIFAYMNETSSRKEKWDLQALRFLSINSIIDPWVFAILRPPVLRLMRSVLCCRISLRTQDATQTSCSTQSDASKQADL
Hsp70 act: switches on Hsp70 transcription; 0.04% of 200,000 active; HeLa Hsp70 promoter luciferase reporter, luminescence; scaled: vehicle 0, proteasome-inhibitor control 100%; activation, % at 10 µM;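 active = activation above the mean across all tested compounds plus 3 SD, cutoff set per campaign, cut at about 5.5% in these data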
EP2 mod: modulates human prostaglandin E2 receptor EP2 signaling | P43116 | EP2-expressing cells, cAMP HTRF FRET, PGE2 co-stimulation | induction, % at 25 µM | 0.83% of 260,000 active | AID 940;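 active = compounds whose cAMP rise, as percent of the full-agonist control response, exceeds 60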;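 also: rat C6 glioma line stably carrying human EP2 under a CMV promoter; the protocol text gives 20 µM as final concentration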
Dynein cargo inh: blocks dynein driven cargo transport along microtubules | 3617.4 mouse cells, GR-EGFP nuclear translocation imaging; test concentration mostly 20 µM; stimulated with dexamethasone, 1 µM; hits give low values | z-score, hits read low | 0.47% of 220,000 active | AID 1381;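 active = plate z-score of nuclear minus cytoplasmic receptor signal below a set negative limit, without overly bright fluorescence or cell loss, cut at about -3.5 in these data, passing the limit was not always enough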;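 also: z-score of nuclear minus cytoplasmic ring GR-EGFP intensity difference per well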
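Buffer or medium – tet-free medium with charcoal-stripped serum · Signal – automated 10x imaging of fixed Hoechst-stained cells · Also added – dexamethasone agonist, 1.0 µM final, for 30 min · Incubation – induction 48 h, compound 1 h, agonist 30 min · Read-out – GR-EGFP nuclear translocation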
Hsp70 act dose: activates Hsp70 transcription in dose response; calls only at 99 µM; shares compounds with Hsp70 act; HeLa hsp70.1pr-luc reporter, luciferase luminescence; 10% of 70 active; AID 1252;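 active = over 50% activation at some tested dose; inactive = under 50% activation at every tested dose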
Dynein inh conf: dynein cargo transport inhibition, confirmation; shares compounds with Dynein cargo inh; 3617.4 GR-EGFP nuclear translocation imaging, dexamethasone-induced; calls only at 20 µM; 69% of 1,000 active;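 active = inhibition of receptor movement into the nucleus at or above a set limit in both runs, with normal cell brightness and cell count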;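 also: dexamethasone at 1 µM final in well for 30 min; nuclear minus cytoplasmic GR-EGFP mean intensity difference in channel 2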
Hits are given with their value; 0 = inactive; - = no result given; + = active, no number.

SMILES	EP2 antag	Hsp70 act	EP2 mod	Dynein cargo inh	Dynein inh conf	others
Cn1ccnc1C1(O)CC2CCC(C1)N2CC(=O)NCC1CCCO1 (centres undefined)	-	-	0	-	-
C#CCOc1ccc(CN2C3CCC2CC(O)(c2ccc(F)cc2)C3)cc1 (centres undefined)	0	-	0	-	-
O=[N+]([O-])c1ccc(NCc2ccccc2)c2nonc12	0	0	0	-6.8	+
O=C1NC(=O)N(c2ccccc2)C(=O)/C1=C\C=C\c1ccccc1	0	-	0	-6	+
O=C1NC(=O)N(c2ccccc2)C(=O)/C1=C\c1ccc([N+](=O)[O-])s1	0	-	0	-6	+
O=C1NC(=O)N(c2ccccc2)C(=O)/C1=C\c1ccc([N+](=O)[O-])o1	0	-	0	0	-
Cc1ccc(N2C(=O)NC(=O)/C(=C/C=C/c3ccco3)C2=O)cc1	114	0	0	-4.5	+
C=Cn1cc(CN2C3CCC2CC(O)(c2ccc(OC)cc2)C3)c(C)n1 (centres undefined)	0	-	0	-	-
CC(C)(C)c1cc(CCC(=O)O)cc(C(C)(C)C)c1O (tested in a mixture with another compound)	0	-	0	-	-
O=C1NC(=O)N(Cc2ccc(F)cc2)C(=O)/C1=C\C=C\c1ccco1	78	-	0	-5.1	+
CCc1ccc(N2C(=O)NC(=O)/C(=C\C=C\c3ccco3)C2=O)cc1	61	-	0	-3.9	+
CN1C(=O)NC(=O)/C(=C/c2ccc([N+](=O)[O-])s2)C1=O	0	-	0	-5.5	+
COc1c(C)cccc1CN1C2CCC1CC(O)(c1cccc(F)c1)C2 (centres undefined)	0	-	0	-	-
CCCCN1C(=O)/C(=C/C=C/c2ccco2)C(=O)NC1=S	0	0	0	0	-
COc1ccc(OC)c(N2C(=O)NC(=O)/C(=C\c3ccc([N+](=O)[O-])s3)C2=O)c1	0	0	0	-5.6	+
CCCCCc1nc2ccccc2c(=O)n1-c1ccccc1[N+](=O)[O-]	0	0	0	0	-
O=c1cc(C(F)(F)F)c2cc3c4c(c2o1)CCCN4CCC3	0	0	0	-4.8	+
CCOc1ccc(N2C(=O)/C(=C\c3cccs3)C(=O)NC2=S)cc1	0	0	0	-4.4	+
c1ccc(C[N+]23CN4CN(CN(C4)C2)C3)cc1	0	-	0	-	-
CC(C)c1ccc(N2C(=O)NC(=O)/C(=C/C=C/c3ccco3)C2=O)cc1	59.2	0	0	0	-
O=c1[nH]sc2cc(F)ccc12	0	0	0	-4.9	+
CN1C(=O)NC(=O)/C(=C/c2ccc([N+](=O)[O-])o2)C1=O	0	-	0	0	-
C#CCOc1ccccc1CN1C2CCC1CC(O)(c1ccc(OC)cc1)C2 (centres undefined)	0	-	0	-	-
CCC1CCCCN1C(=O)CN1C2CCC1CC(O)(c1ccccn1)C2 (centres undefined)	-	-	0	-	-
O=C(CN1C2CCC1CC(O)(c1ccco1)C2)Nc1ccccc1C(F)(F)F (centres undefined)	-	-	0	-	-
Cc1cc(C)cc(N2C(=O)NC(=O)/C(=C\C=C\c3ccco3)C2=O)c1	87	0	0	-4.5	+
O=C(O)CCC1C(=O)NC(=O)NC1=O	0	-	0	-	-
